We go through eleven compounds from ChEMBL document CHEMBL1124509, “Synthesis, cytotoxicity, and antiviral activity of certain 7-[(2-hydroxyethoxy)methyl]pyrrolo[2,3-d]pyrimidine nucleosides related to toyocamycin and sangivamycin” (J Med Chem, 1989).

For one assay, the species on record is Homo sapiens. In words: Cytotoxicity against Normal human diploid cells (human foreskin fibroblasts cells). Particulars: Fibroblast.
The subject of assay [1] is L1210. Description: Antiproliferative testing in vitro and its ability to inhibit the growth of L1210 murine leukemia cells determined at a concentration of 10 uM. The assay is classed as functional, Mus musculus. On the set-up: scale not given: the % may be the effect or the level left. The method in brief: (§1)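 L1210 mouse leukemia cells grown in static suspension culture in Fischer's medium for 3 days with test compound. Growth rate was taken as the slope of semilog cell number versus time, expressed as control doubling time as percent of treated doubling time, i.e. treated growth relative to control.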

The next assay concerns Human alphaherpesvirus 1. In words: Antiviral activity was determined against Herpes simplex virus type 1 by Plaque-reduction assay. The assay is classed as functional, organism-based. An outline of the steps: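 BSC-1 monolayers (MEM with Earle's salts, 10% FBS) infected with HSV-1 strain S-148, about 100 PFU per 0.2 mL; compound dissolved in overlay medium; plaques counted. IC50 by regression of percent inhibition on log concentration. Acyclovir or ganciclovir positive control, with sets rejected beyond 1.5 SD of control mean.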

Assay [2] in a line: Cytotoxicity against Monkey kidney cells(BSC-1 cells). The settings on record: Cercopithecidae. It counts as cell-based.
Another assay relates to Human betaherpesvirus 5. In words: Antiviral activity against Human cytomegalovirus in a plaque-reduction assay. The assay is classed as functional, organism-based. The method in brief: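 HFF monolayers (MEM with Earle's salts, 10% FBS) infected with plaque-purified Towne strain HCMV, about 50 PFU per 0.2 mL inoculum; compound dissolved in overlay medium; plaques counted. IC50 from linear regression of percent inhibition against log concentration. Ganciclovir or acyclovir positive control run; sets rejected if control deviated >1.5 SD from its mean.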

Assay [3] can be described thus: Cytotoxicity against human neoplastic cell line (KB). The assay is classed as cell-based. An outline of the steps: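 KB cells (MEM with Hank's salts, 5% FBS) exposed to compound; incorporation of radioactive precursors, including [3H]dThd, into DNA, RNA and protein measured. An IC50 for each was obtained by regression on log concentration, and the three IC50s were averaged. Averages of two to four experiments.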

In assay [4] the test system is L1210. In words: Antiproliferative testing in vitro and its ability to inhibit the growth of L1210 murine leukemia cells determined at a concentration of 100 uM. The assay is classed as functional, Mus musculus. An outline of the steps: as §1
Assay [5] concerns L1210. Description: Antiproliferative testing in vitro and its ability to inhibit the growth of L1210 murine leukemia cells determined at a concentration of 10 uM. On the set-up: scale not given: the % may be the effect or the level left.

Molecules are shown by their SMILES.

Take `COC(=N)c1cn(COCCO)c2ncnc(N)c12`: the IC50 (in the assay listed under Homo sapiens; in the assay with Human alphaherpesvirus 1; in assay [2]; in the assay on Human betaherpesvirus 5) was greater than 100 µM in each case. Also, in the assay on L1210 [1], the Control worked out at 108%.

`Nc1ncnc2c1ccn2COCCO`: the concentration for half-maximal inhibition (IC50) in the assay filed under Homo sapiens was greater than 100 µM; in the assay with Human alphaherpesvirus 1, greater than 100 µM; in assay [2], greater than 100 µM; in assay [3], greater than 320 µM; with Human betaherpesvirus 5, greater than 100 µM.

Take `NC(=O)c1cn(COCCO)c2ncnc(N)c12`: the IC50 in the assay listed under Homo sapiens was greater than 320 µM; in the assay on Human alphaherpesvirus 1, greater than 100 µM; in assay [2], greater than 100 µM; in assay [3], greater than 100 µM; in the assay with Human betaherpesvirus 5, greater than 320 µM. Besides, in the assay with L1210 [4], the “Growth rate, % of control” value amounted to 100%.

Turning to `NC(=NO)c1cn(COCCO)c2ncnc(N)c12`, the IC50 (in the assay filed under Homo sapiens; with Human alphaherpesvirus 1; in assay [2]; in the assay on Human betaherpesvirus 5) was greater than 100 µM each time. Moreover, the “Growth rate, % of control” value with L1210 [4] is 89%.

On to `N#Cc1cnc2n(COCCO)cnc(N)c1-2`, for which the half-maximal inhibitory concentration (IC50) in the assay listed under Homo sapiens is greater than 320 µM; in the assay with Human alphaherpesvirus 1, greater than 100 µM; in assay [2], greater than 100 µM; in the assay with Human betaherpesvirus 5, greater than 320 µM.

Take `Nc1nc2c(ncn2COCCO)c(=O)[nH]1` [ACYCLOVIR]: the IC50 was greater than 100 µM in the assay filed under Homo sapiens, 3.9 µM in the assay on Human alphaherpesvirus 1, greater than 100 µM in assay [2] and greater than 100 µM in assay [3].

For `NNC(=O)c1cn(COCCO)c2ncnc(N)c12`, the half-inhibitory concentration (IC50) (in the assay listed under Homo sapiens; with Human alphaherpesvirus 1; in assay [2]; with Human betaherpesvirus 5) was greater than 100 µM in each case. The “Growth rate, % of control” value in the assay on L1210 [4] came out at 92%.

In the case of `N#Cc1cn(COCCO)c2ncnc(N)c12`, the IC50 in the assay listed under Homo sapiens was greater than 100 µM; with Human alphaherpesvirus 1, greater than 320 µM; in assay [2], greater than 320 µM; in assay [3], greater than 100 µM; in the assay with Human betaherpesvirus 5 it was greater than 100 µM. Besides, in the assay with L1210 [4], the Growth rate, % of control came out at 100%.

On to `CC(=O)OCCOCn1cc(C#N)c2c(N)ncnc21`, for which the IC50 (in the assay listed under Homo sapiens; with Human alphaherpesvirus 1; in assay [2]; in the assay with Human betaherpesvirus 5) was greater than 100 µM each time.

Regarding `Nc1nc2c(ncn2COC(CO)CO)c(=O)[nH]1` [GANCICLOVIR], the 50% inhibitory concentration (IC50) in the assay listed under Homo sapiens is greater than 100 µM; in the assay on Human alphaherpesvirus 1 it was 2.3 µM; in assay [2] it was greater than 100 µM; in assay [3], 1000 µM; in the assay on Human betaherpesvirus 5, 7.9 µM.

On to `NC(=S)c1cn(COCCO)c2ncnc(N)c12`, for which the 50% inhibitory concentration (IC50) in the assay listed under Homo sapiens is 100 µM; in the assay with Human alphaherpesvirus 1 it was greater than 100 µM; in assay [2], greater than 100 µM; in assay [3], greater than 100 µM; with Human betaherpesvirus 5, 11 µM. The compound further showed a Control in the assay on L1210 [5] of 93%.
